Source: PubChem BioAssay (several laboratories)
Shown are actives, neighbours in structure and some others; about 1.3% of the full set was active somewhere.
procasp7 counter: counter-screen for procaspase-3 activators: activators of human procaspase-7; AID 463210; P55210; activation, % at 8.5 µM; hit rate 0.093% among 330,000; recombinant procaspase-7, Ac-DEVD-pNA absorbance 405 nm; D23A/D198A/D206A triple mutant, cannot self-cleave; scale: DMSO 0, 5 µM enzyme 100;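 active = percent activation above the screen-wide mean plus 3 SD, cut at about 25% in these data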
Target sequence (P55210 whole entry D23A/D198A/D206A): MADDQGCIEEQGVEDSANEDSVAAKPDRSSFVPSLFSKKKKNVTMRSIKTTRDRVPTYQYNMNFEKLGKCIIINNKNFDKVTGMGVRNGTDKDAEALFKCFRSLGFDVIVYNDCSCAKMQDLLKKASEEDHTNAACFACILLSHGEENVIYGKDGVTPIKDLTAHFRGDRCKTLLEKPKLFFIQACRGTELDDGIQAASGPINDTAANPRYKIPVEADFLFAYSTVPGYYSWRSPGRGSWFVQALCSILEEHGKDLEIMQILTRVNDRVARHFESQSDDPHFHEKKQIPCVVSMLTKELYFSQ
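Material: Procaspase-7 triple mutant (PC-7 D3A) | Quantity: 2 µM procaspase-7 mutant as dispensed | Reagent: DEVD-pNA substrate | Times: 1 h preincubation, 2 h reaction | Technique: 405 nm absorbance of p-nitroaniline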
proCasp3 act: procaspase-3 (human) activation; P42574; recombinant procaspase-3 D3A, Ac-DEVD-pNA absorbance 405 nm; activation, % at 8.5 µM; hit rate 0.11% among 330,000; AID 463141;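 active = activation above the mean of all tested compounds plus 3 SD, cut at about 21% in these data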
Target sequence (P42574 whole entry D9A/D28A/D175A): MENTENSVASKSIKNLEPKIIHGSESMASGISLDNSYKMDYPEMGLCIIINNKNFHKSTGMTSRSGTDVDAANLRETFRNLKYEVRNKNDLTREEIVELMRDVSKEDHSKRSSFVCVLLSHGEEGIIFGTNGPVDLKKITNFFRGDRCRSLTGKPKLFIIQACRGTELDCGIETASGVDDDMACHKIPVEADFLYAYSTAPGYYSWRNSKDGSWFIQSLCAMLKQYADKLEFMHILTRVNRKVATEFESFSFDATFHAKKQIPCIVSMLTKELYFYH
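Test system: Procaspase-3 D3A mutant, all three cleavage aspartates alanine | Dosing: Single dose, 8.5 µM nominal compound, 0.8% DMSO | Schedule: 1 h preincubation, 2 h reaction | Technique: 405 nm absorbance of p-nitroaniline, reads at 0 and 120 min | Repeats: One well per compound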
CHT allo act: allosterically activates the human high affinity choline transporter | Q9GZV3 | CHT-expressing cells, membrane potential dye, choline EC20; active compounds read high; LV-AA mutant CHT in HEK293 cells | B-score at 10 µM | hit rate 0.49% among 310,000 | AID 488977;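 active = initial fluorescence not abnormally high and integrated response B-score, plate-corrected, over 3 SD above library mean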
CHT inh: inhibits the human high affinity choline transporter; Q9GZV3; CHT-expressing cells, membrane potential dye, choline response; active compounds read low; B-score at 10 µM; hit rate 0.86% among 310,000; AID 488975;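 active = B-score over 3 SD under the library average, and starting fluorescence ratio not unusually high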;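 also: choline stimulus applied at its EC90 after an EC20 pre-addition; B-score computed on integrated fluorescence ratio after choline addition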
CHT act confirm: confirmation of human choline transporter (CHT) activators; shares compounds with CHT allo act; CHT-expressing cells, membrane potential dye fluorescence (FDSS); % of choline EC20–EC90 response window; HEK293 expressing CHT LV-AA mutant; choline added at its EC20; hit rate 91% among 2,500; AID 504833; activation, % at 10 µM;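 active = primary screen active, with duplicate mean activation above negative control mean plus 3 SD, cut at about 11% in these data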
HEK293 MP dye: counter-screen for CHT activators: effect in parental HEK293 cells; shares compounds with CHT allo act; ratio readout change at 10 µM, hits read low; membrane potential dye fluorescence (FDSS); measured after EC20 choline addition; hit rate 62% among 2,500;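 active = duplicate-averaged ratio beyond 3 SD from buffer wells, up or down, though filed actives are nearly all decreases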
Large screens that a line does not name were inactive (follow-up assays come after a bar, where shown).

COc1cccc(F)c1C(=O)NC(=O)Nc1ccc2nc(C)oc2c1	none
CCOc1ccc(NC2=C(OC)C(=O)c3ccccc3C2=O)cc1	none | CHT act confirm 13.6 | HEK293 MP dye -66.6
CCN1CCN(C(=O)C(=O)c2cn(CC(=O)N(CC)CC)c3ccccc23)CC1	none | CHT act confirm 44.4 | HEK293 MP dye inactive
CN(CC(=O)Nc1ccc(F)c(F)c1F)C(=O)c1cc(-c2ccncc2)nc2ccccc12	none | CHT act confirm 39.6 | HEK293 MP dye inactive
Cc1ccn2c(Nc3ccccc3C)c(-c3cccnc3)nc2c1	none | CHT act confirm 41 | HEK293 MP dye -49
O=C1CCc2cc(S(=O)(=O)NCc3ccc(F)cc3)cc3c2N1CCC3	none
O=c1cc(-c2ccncc2)oc2ccccc12	none | CHT act confirm 45.8 | HEK293 MP dye -48.5
CSc1ncccc1C(=O)N1CCN(S(=O)(=O)c2ccc(C)cc2)CC1	none
CC1(C)CC(N2CCN(c3ccccc3)CC2)=CC(=[N+]2CCCC2)C1	none | CHT act confirm 41 | HEK293 MP dye inactive
COC1=C(Nc2ccc(OC)cc2)C(=O)c2ccccc2C1=O	CHT allo act 6.51 | CHT act confirm 11.8 | HEK293 MP dye -64.5
CCOc1cc2[nH]c(=S)n(C3CC3)c(=O)c2cc1OCC	none
CCOc1ccc(/C=N/NC(=O)C(O)c2ccccc2)c(O)c1 (stereo not given)	none
O=C(CCc1ccc(S(=O)(=O)N2CCOCC2)cc1)N/N=C/c1ccc(F)cc1F	none
O=C(COc1ccccc1/C=C1/NC(=O)NC1=O)Nc1ccccc1	none
Cc1cccc2nc(CSC(=N)N)c(Br)n12	none | CHT act confirm 28.0 | HEK293 MP dye -38
Cc1nc([N+](=O)[O-])c(N2CCN(Cc3ccccc3)CC2)n1Cc1ccccc1	CHT allo act 7.37 | CHT act confirm 32.8 | HEK293 MP dye inactive
Nc1nc2ccccc2nc1N1CCCC1	none
Cc1ccc(SC(C)C(=O)Nc2ccccc2-c2ccccc2)cc1 (stereo not given)	none | CHT act confirm inactive | HEK293 MP dye inactive
CCc1ccc2c(CN3CCN(S(=O)(=O)c4ccc5c(c4)OCCO5)CC3)cc(=O)oc2c1	none
CCCCC1CCC(C(=O)NC2CCS(=O)(=O)C2)CC1 (stereo not given)	none | CHT act confirm 10.2 | HEK293 MP dye inactive
Cc1ccc2nc(C)c3c(c2c1)COC3	none
COc1ccc(C2CC(c3ccncc3)=NN2c2ccc(S(N)(=O)=O)cc2)cc1 (stereo not given)	none (no result: CHT allo act, CHT inh)
CC(Sc1ccc(Cl)cc1)C(=O)Nc1ccccc1-c1ccccc1 (stereo not given)	CHT allo act 6.98 | CHT act confirm 34.6 | HEK293 MP dye inactive
O=C(COc1ccc2c(c1)oc(=O)c1ccccc12)NCC1CCC(C(=O)O)CC1 (stereo not given)	CHT allo act 6.32 | CHT act confirm 31.8 | HEK293 MP dye -20.4
CCOC(=O)C1CCCN(c2c(NCCC(C)C)c(=O)c2=O)C1 (stereo not given)	none
Cc1cc(C)n2nc(C(=O)N/N=C/c3ccc(O)cc3)nc2n1	CHT allo act 6.53 | CHT act confirm 30.2 | HEK293 MP dye -24.2
O=c1[nH]c2ccc(S(=O)(=O)N3CCCCC3)cc2[nH]1	none
COc1ccc(/C=N/Nc2ccccn2)cc1OC	none | CHT act confirm 41.5 | HEK293 MP dye -42.6
CCOC(=O)c1sc2nccc(N(C)C)c2c1N=CN(C)C	CHT allo act 7.16 | CHT act confirm 60.3 | HEK293 MP dye -51.9
N/C(=N\OC(=O)c1ccncc1)c1cccc([N+](=O)[O-])c1	CHT allo act 7.3 | CHT act confirm 37 | HEK293 MP dye -46
CN(C)C=Nc1c(C(=O)c2ccccc2)sc2nccc(N(C)C)c12	none
Cc1ccc([N+](=O)[O-])cc1-c1ccc(/C=N/NC(=O)CN2CCOCC2)o1	none | CHT act confirm 51.0 | HEK293 MP dye -51.3
Cc1cc(NC(=O)CSc2nc(-c3ccco3)cc(C(F)(F)F)n2)n(-c2ccccc2)n1	none
Cc1ccc(C)c(OCC(=O)Nc2ccc(S(=O)(=O)Nc3ncccn3)cc2)c1	none
c1csc(-c2nnsc2-c2nc3ccccc3[nH]2)c1	none
Cc1ccccc1Nc1c(-c2ccc(N3CCOCC3)cc2)nc2cnccn12	CHT allo act 9.4 | CHT act confirm 29 | HEK293 MP dye -55
CCOc1ccc(N(C)S(=O)(=O)c2ccc(-c3cc(C)no3)s2)cc1	none
CC(=O)N1CC[n+]2c(-c3ccc(Cl)cc3)csc21	none | CHT act confirm 46.8 | HEK293 MP dye -23
CCCN1C2=NCCN2c2ccccc21	CHT allo act 6.35 | CHT act confirm 41.0 | HEK293 MP dye -35.7
Cc1cc(C)n(-c2ccc(C(=O)NCC(=O)Nc3cc(Cl)ccc3Cl)cc2)n1	none (no result: CHT allo act, CHT inh)
COc1cc(/C=N/NC(=O)C(=O)/C=C2\NC3(CCCC3)Cc3ccccc32)ccc1O	none
NS(=O)(=O)c1cccc(NC(=O)c2cccnc2Oc2ccccc2)c1	none
CCCCc1n(CC(=O)c2ccc(Cl)cc2)c2ccccc2[n+]1C	none | CHT act confirm 14 | HEK293 MP dye inactive
COc1ccc(NC(=S)NC(C)c2ccncc2)cc1OC (stereo not given)	none | CHT act confirm 18.0 | HEK293 MP dye inactive
COc1ccc(N2CC(C)Cn3c2nc2c3c(=O)n(Cc3ccc(C)cc3)c(=O)n2C)c(OC)c1 (stereo not given)	none
COc1ccc(Cn2c(-c3ccc(C)cc3)c[n+]3ccccc23)cc1	CHT allo act 10.9 | CHT act confirm 61.9 | HEK293 MP dye -50.9
CCOC(=O)C1CCCN(S(=O)(=O)Cc2ccc(Cl)cc2)C1 (stereo not given)	none
O=C1C(C=NCCCn2ccnc2)=C(O)c2ccccc21	none
Cc1nn(-c2ccccn2)c2nc(-c3cccs3)cc(C(=O)NCc3ccco3)c12	none | CHT act confirm 19.4 | HEK293 MP dye inactive
Cc1cc(NC(=O)CSc2ccc3nnc(-c4ccccn4)n3n2)no1	CHT allo act 8.1 | CHT act confirm 47 | HEK293 MP dye -43
Cc1cc(C)cc(N(CC(=O)Nc2ccc(Br)cc2)S(=O)(=O)c2c(C)[nH]c(=O)[nH]c2=O)c1	none
CCN1CCc2c(sc(NC(=O)c3ccc(S(=O)(=O)N4CCOCC4)cc3)c2C(N)=O)C1	CHT allo act 7.8 | CHT act confirm 38.4 | HEK293 MP dye -41
CCc1cc(CC)c(/C=N/NC(N)=O)c(CC)c1	none
COc1cc(OC)c(OC)cc1/C=N/NC(=O)C[n+]1ccccc1	none | CHT act confirm 51.3 | HEK293 MP dye -41.8
